# Data as given in ChEMBL document CHEMBL3822403, “Discovery, Optimization, and Biological Evaluation of Sulfonamidoacetamides as an Inducer of Axon Regeneration” (J Med Chem, 2016).
# Activity calls are given as the source filed them. The rule behind the calls is not given here.
# What was measured:
# [1] = Metabolic stability in mouse liver S9 fraction assessed as compound remaining after 30 mins; format: ADME, subcellular; details: read-out: Stability
# P19 [2] = test: Induction of neurite outgrowth in mouse P19 cells transfected with neuroD2 at 10 to 20 uM after 48 hrs by DAPI staining based confocal fluorescence image analyzer relative to control; format: functional
# Outline: (§1)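 P19 cells transfected with NeuroD2 cDNA, replated 12 h later at 8,000 cells/well in MEM, 5% FBS, 1 mM pyruvate, 2 mM glutamate; after 24 h compound exposure 48 h. βIII tubulin immunofluorescence with DAPI, four fields/well imaged at 10x, neurite outgrowth relative to DMSO-treated cells.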
# P19 [3] = test: Induction of neurite outgrowth in mouse P19 cells transfected with neuroD2 <1 uM after 48 hrs by DAPI staining based confocal fluorescence image analyzer relative to control; format: functional, cell-based; outline: as §1
# Cerebral cortex neuron = test: Induction of neurite outgrowth in Sprague-Dawley rat primary cortical neurons at 1 to 10 uM after 48 hrs by DAPI staining based confocal fluorescence image analyzer; format: functional, cell-based
# Outline: (§2)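 E18 Sprague-Dawley rat hippocampus and cortex dissociated separately, seeded at 2,000 cells/well in Neurobasal/B27 with 2 mM glutamate; after 24 h treated 48 h. Fixed, stained anti-βIII tubulin with DAPI nuclei; four fields per well imaged at 10x, neurite total length per neuron; mean ± SD, n=3.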
# Hippocampal neurone = test: Induction of neurite outgrowth in Sprague-Dawley rat primary hippocampal neurons after 48 hrs by DAPI staining based confocal fluorescence image analyzer; format: functional; outline: as §2
# P19 [4] = test: Induction of neurite outgrowth in mouse P19 cells transfected with neuroD2 at 10 uM after 48 hrs by DAPI staining based confocal fluorescence image analyzer relative to control; format: functional; outline: as §1
# Rattus norvegicus = test: Induction of axonal outgrowth of RGC in Sprague-Dawley rat optic nerve injury model assessed as regeneration of 500 to 1500 um crushed optic nerves at 0.22 ug/eye administered intravitreously once in 4 days for 3 weeks by measuring optic nerve injury by GAP-43 expression based microscopy (reference value: 0.22 +/- 0.081); format: functional
SMILES,remaining at 0.5 h [1],fold change (FC) (P19 [2]),Activity (P19 [3]),Activity (Cerebral cortex neuron),Activity (Hippocampal neurone),fold change (FC) (P19 [4]),Activity (Rattus norvegicus)
CCOc1ccccc1NC(=O)CN(c1ccccc1OC)S(=O)(=O)c1ccc(C)cc1,0.7%,3.2,inactive,Active,Active,,
COc1ccc(S(=O)(=O)N(CC(=O)Nc2cc(OC)ccc2OC)c2ccccc2OC)cc1,0.4%,,,Active,Active,2.3,
COc1ccccc1N(CC(=O)Nc1nccs1)S(=O)(=O)c1ccc(C)cc1,,,,,Active,,
COc1ccccc1N(CC(=O)Nc1cnc2ccccc2c1)S(=O)(=O)c1ccc(C)cc1,,,,Active,Active,3.6,
COc1ccc(OC)c(NC(=O)CN(c2ccccc2OC)S(=O)(=O)c2ccc(Br)cc2)c1,,,,Active,Active,5,
CCOc1ccccc1NC(=O)CN(c1ccccc1)S(=O)(=O)c1ccc(C)cc1,,,,Active,Active,2.5,
CCOc1ccccc1NC(=O)CN(c1ccccc1Cl)S(=O)(=O)c1ccc(C)cc1,,,,Active,Active,2.6,
CCc1ccccc1NC(=O)CN(c1ccccc1OC)S(=O)(=O)c1ccc(C)cc1,,,,,Active,0.8,
COc1ccccc1N(CC(=O)Nc1ncc[nH]1)S(=O)(=O)c1ccc(C)cc1,,,,,Active,,
COc1ccc(CCN(C)CCCC(C#N)(c2ccc(OC)c(OC)c2)C(C)C)cc1OC (stereo not drawn) [VERAPAMIL],23.1%,,,,,,
COc1ccccc1N(CC(=O)Nc1ccccc1)S(=O)(=O)c1ccc(C)cc1,,,,Active,Active,2,
COc1ccc(NC(=O)CN(c2ccccc2OC)S(=O)(=O)c2ccc(Cl)cc2)c(OC)c1,0.4%,,,Active,Active,4.2,
COc1ccncc1NC(=O)CN(c1ccccc1OC)S(=O)(=O)c1ccc(SC)cc1,,,,Active,Active,3.9,
COc1ccccc1N(CC(=O)Nc1ccccc1F)S(=O)(=O)c1ccc(C)cc1,,,,Active,Active,2.1,
COc1ccccc1N(CC(=O)Nc1cccc2ncccc12)S(=O)(=O)c1ccc(C)cc1,,,,Active,Active,1.3,
COc1ccc(OC)c(NC(=O)CN(Cc2ccc(C)cc2)c2ccccc2OC)c1,,,,,Active,,
CCOc1ccccc1NC(=O)CN(c1ccccc1C)S(=O)(=O)c1ccc(C)cc1,,,,Active,Active,2.6,
COC(=O)c1ccccc1NC(=O)CN(c1ccccc1OC)S(=O)(=O)c1ccc(C)cc1,0.3%,,,Active,Active,3,

SMILES,remaining at 0.5 h [1],fold change (FC) (P19 [2]),Activity (P19 [3]),Activity (Cerebral cortex neuron),Activity (Hippocampal neurone),fold change (FC) (P19 [4]),Activity (Rattus norvegicus)
CC(=O)Nc1ccc(O)cc1 [ACETAMINOPHEN],97.7%,,,,,,
CCOc1ccccc1CNC(=O)CN(c1ccccc1OC)S(=O)(=O)c1ccc(C)cc1,,,,,Active,,
CCOc1ccccc1NC(=O)CN(c1ccccc1F)S(=O)(=O)c1ccc(C)cc1,,,,Active,Active,2.9,
CCOc1ccccc1NC(=O)CN(c1cccc(OC)c1)S(=O)(=O)c1ccc(C)cc1,,,,Active,Active,3.1,
COc1ccncc1NC(=O)CN(c1ccccc1OC)S(=O)(=O)c1ccc(Br)cc1,,,,Active,Active,3.7,
COc1ccc(OC)c(NC(=O)CN(c2ccccc2OC)S(=O)(=O)c2ccc(F)cc2)c1,,,,Active,Active,2.5,
COc1ccccc1N(CC(=O)Nc1cccnc1OC(C)C)S(=O)(=O)c1ccc(C)cc1,,,,Active,Active,2.3,
COc1ccc(NC(=O)CN(c2ccccc2OC)S(=O)(=O)c2ccc(C)cc2)c(OC)c1,,,,Active,Active,2.7,
COc1ccccc1N(CC(=O)Nc1ccc2ncccc2c1)S(=O)(=O)c1ccc(C)cc1,,,,Active,Active,1,
COc1ccc(OC)c(NC(=O)CN(c2ccccc2OC)S(=O)(=O)c2ccc(SC)cc2)c1,,,,Active,Active,3.2,
CCOc1ncccc1NC(=O)CN(c1ccccc1OC)S(=O)(=O)c1ccc(C)cc1,,,,Active,Active,2.1,
COc1cccc(NC(=O)CN(c2ccccc2OC)S(=O)(=O)c2ccc(C)cc2)c1,,,,Active,Active,1.8,
COc1ccc(OC)c(NC(=O)CN(C(=O)c2ccc(Cl)cc2)c2ccccc2OC)c1,,,,,Active,1,
COc1ccccc1N(CC(=O)Nc1cccnc1OC)S(=O)(=O)c1ccc(C)cc1,,,,Active,Active,2.8,
COc1ccccc1N(CC(=O)Nc1ccccc1Br)S(=O)(=O)c1ccc(C)cc1,,,,Active,Active,2.1,
COc1ccncc1NC(=O)CN(c1ccccc1OC)S(=O)(=O)c1ccc(C)cc1,61.2%,,,Active,Active,4.2,0.7
COc1ccccc1N(CC(=O)Nc1ncccc1OC)S(=O)(=O)c1ccc(C)cc1,,,,Active,Active,1.6,
